Laboratory results: publication PMC8577376 (Journal of Medicinal Chemistry, 2021)

Tests used:
human CatL [1] = target: T1, human CatL (Homo sapiens, UniProt P07711); test: kinact/KI^app determination, recombinant human CatL; format: biochemical; conditions: for kinact/KI: read-out: kinact/KI^app; for selectivity for CatL over CatB (kinact/KI^app): human CatL vs human CatB
In short: (§1)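 Test compound 555.56–0.01 nM, quadruplicate wells. Product formation rates taken at 6 min intervals over 1 h, normalised to DMSO controls. kobs from inactivation curves; kinact and KIapp by nonlinear regression of kobs = kinact[I]/(KIapp+[I]); ratio then calculated.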

Human CatB = Human CatB (Homo sapiens, UniProt P07858); test: kinact/KI^app determination, recombinant human CatB; format: biochemical; conditions: for kinact/KI: read-out: kinact/KI^app
In short: as §1

Mouse CatL (mCatL) = Mouse CatL (mCatL) (Mus musculus, UniProt P06797); test: kinact/KI^app determination, mouse CatL; format: biochemical; conditions: for kinact/KI: read-out: kinact/KI^app
In short: as §1

SARS-CoV-2 [2] = test: SARS-CoV-2-induced CPE in A549/ACE2 cells, inverted microscope; format: cell-based; conditions: 96 h
human CatL [3] = target: T1, human CatL; test: Single-concentration protease screen against human CatL; format: biochemical; conditions: for follow-up screen against CatL: 13 nM
SARS-CoV-2 [4] = test: microbe, parasite or virus in culture; format: cell-based
[5] = target: VeroE6 lysates (CatL activity) (Chlorocebus aethiops, UniProt Q9GKL8); test: Protease activity in VeroE6 cell lysates using Z-Phe-Arg-AMC; format: biochemical, monkey; conditions: for inactivation of CatL in VeroE6 lysates: 10 μM; for inhibition of Z-Phe-Arg-AMC cleaving activity in VeroE6 lysates: 20 μM
[6] = system: A549 lysates (CatL/CatB activity); test: Protease activity in A549 cell lysates using Z-Phe-Arg-AMC; format: biochemical, human; conditions: for inactivation of CatL in A549 lysates: 10 μM; for inhibition of Z-Phe-Arg-AMC cleaving activity in A549 cell extracts: 20 μM
In short: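 A549 cells lysed by sonication in 50 mM MES pH 6.0 with 100 μM AEBSF, 1 μM pepstatin A, 1 mM EDTA and 1 mM DTT; protein measured by BCA. Equal volume of 50 μM Z-Phe-Arg-AMC then added; activity normalised to 0.2% DMSO wells.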

SARS-CoV-2 Mpro = SARS-CoV-2 Mpro (Severe acute respiratory syndrome coronavirus 2, UniProt P0DTD1); test: Single-concentration protease screen against SARS-CoV-2 Mpro; format: biochemical; conditions: 10 μM
SARS-CoV-2 PLpro = SARS-CoV-2 PLpro (Severe acute respiratory syndrome coronavirus 2, UniProt P0DTD1); test: Single-concentration protease screen against SARS-CoV-2 PLpro; format: biochemical; conditions: 10 μM
Recombinant human furin = Recombinant human furin (Homo sapiens, UniProt P09958); format: biochemical; conditions: up to 50 μM (final concentration)
[7] = target: Recombinant human TMPRSS2 (Homo sapiens, UniProt O15393); test: TMPRSS2 protease activity assay; format: biochemical; conditions: up to 50 μM (final concentration)
SARS-CoV-2 [8] = format: cell-based; conditions: MRC-5/ACE2/TMPRSS2 cells
SARS-CoV-2 [9] = format: cell-based; conditions: 24 h
SARS-CoV-2 [10] = format: cell-based

Mouse CatL (mCatL), sequence (P06797 114-334): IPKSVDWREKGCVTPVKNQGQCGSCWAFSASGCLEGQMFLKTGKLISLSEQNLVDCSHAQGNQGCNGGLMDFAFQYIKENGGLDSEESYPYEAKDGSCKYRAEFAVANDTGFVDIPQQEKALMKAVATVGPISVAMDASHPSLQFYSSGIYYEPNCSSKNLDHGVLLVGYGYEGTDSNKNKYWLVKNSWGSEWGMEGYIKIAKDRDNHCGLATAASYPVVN
T1 sequence (P07711 114-333): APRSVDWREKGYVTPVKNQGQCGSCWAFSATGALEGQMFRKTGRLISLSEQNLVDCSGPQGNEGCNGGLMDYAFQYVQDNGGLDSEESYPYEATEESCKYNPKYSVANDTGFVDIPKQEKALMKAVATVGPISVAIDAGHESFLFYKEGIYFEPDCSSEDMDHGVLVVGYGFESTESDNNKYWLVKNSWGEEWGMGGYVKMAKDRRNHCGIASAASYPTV
VeroE6 lysates (CatL activity), sequence (Q9GKL8 114-333): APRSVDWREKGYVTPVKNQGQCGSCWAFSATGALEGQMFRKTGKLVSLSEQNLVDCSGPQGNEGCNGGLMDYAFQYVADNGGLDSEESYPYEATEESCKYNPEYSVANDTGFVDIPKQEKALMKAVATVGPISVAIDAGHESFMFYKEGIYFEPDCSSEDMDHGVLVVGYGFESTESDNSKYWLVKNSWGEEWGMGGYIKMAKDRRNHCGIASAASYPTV
Recombinant human TMPRSS2, sequence (O15393 whole entry): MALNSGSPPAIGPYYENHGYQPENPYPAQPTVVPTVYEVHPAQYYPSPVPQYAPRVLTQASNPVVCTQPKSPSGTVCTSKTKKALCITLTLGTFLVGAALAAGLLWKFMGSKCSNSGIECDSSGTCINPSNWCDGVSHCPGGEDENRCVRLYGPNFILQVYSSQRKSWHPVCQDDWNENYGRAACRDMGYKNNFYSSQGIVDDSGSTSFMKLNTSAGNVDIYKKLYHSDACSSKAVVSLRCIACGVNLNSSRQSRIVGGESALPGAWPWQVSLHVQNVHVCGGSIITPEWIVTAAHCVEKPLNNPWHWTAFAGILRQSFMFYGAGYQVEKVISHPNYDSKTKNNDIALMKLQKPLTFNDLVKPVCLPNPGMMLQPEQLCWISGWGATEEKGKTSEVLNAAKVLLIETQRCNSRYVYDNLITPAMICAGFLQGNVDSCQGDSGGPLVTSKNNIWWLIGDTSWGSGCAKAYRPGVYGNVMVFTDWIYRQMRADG
Recombinant human furin, sequence (P09958 108-794): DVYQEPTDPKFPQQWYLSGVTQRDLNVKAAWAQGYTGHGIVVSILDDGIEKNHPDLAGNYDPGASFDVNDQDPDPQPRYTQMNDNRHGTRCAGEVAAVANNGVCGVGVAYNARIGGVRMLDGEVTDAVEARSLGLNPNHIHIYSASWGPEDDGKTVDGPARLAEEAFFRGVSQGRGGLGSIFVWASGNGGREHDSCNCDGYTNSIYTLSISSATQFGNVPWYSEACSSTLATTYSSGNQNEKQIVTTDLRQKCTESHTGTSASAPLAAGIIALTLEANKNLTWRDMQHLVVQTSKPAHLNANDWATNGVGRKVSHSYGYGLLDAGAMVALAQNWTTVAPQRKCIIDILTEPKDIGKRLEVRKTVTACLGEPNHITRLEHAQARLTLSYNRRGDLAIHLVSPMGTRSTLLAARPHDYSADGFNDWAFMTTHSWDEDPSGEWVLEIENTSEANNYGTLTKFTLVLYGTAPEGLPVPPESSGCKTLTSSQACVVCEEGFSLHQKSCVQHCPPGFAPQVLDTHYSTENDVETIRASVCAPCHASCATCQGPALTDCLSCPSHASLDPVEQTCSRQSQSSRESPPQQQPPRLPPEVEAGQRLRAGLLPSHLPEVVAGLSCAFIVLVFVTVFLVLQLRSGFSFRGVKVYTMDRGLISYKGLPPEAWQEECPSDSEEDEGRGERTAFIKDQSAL

SMILES | kinact (human CatL [1]) | kinact/KI (human CatL [1]) | kinact (Human CatB) | kinact/KI (Human CatB) | kinact (Mouse CatL (mCatL)) | kinact/KI (Mouse CatL (mCatL)) | lowest concentration completely preventing virus-induced CPE (SARS-CoV-2 [2]) | follow-up screen against CatL (human CatL [3]) | also measured
COC1=CC(=O)N(C(=O)/C=C/[C@H](CCc2ccccc2)NC(=O)[C@H](CC(C)C)NC(=O)[C@H](CC(C)C)NC(=O)[C@H](C(C)C)N(C)C)[C@H]1Cc1c[nH]c2ccccc12 [compound 23] | 0.00985 s⁻¹ | 835000 M⁻¹ s⁻¹ | 0.00189 s⁻¹ | 7940 M⁻¹ s⁻¹ | 0.0096 s⁻¹ | 2.31e+06 M⁻¹ s⁻¹ | 310 nM | most potent inhibitors | fold more potent than parent natural product 1, based on kinact/KI^app (human CatL [1]; human CatL): 1.4 fold
CC[C@H](C)[C@@H](C(=O)O[C@@H](CC(C)C)C(=O)N[C@@H](CC(C)C)C(=O)N[C@@H](C)/C=C/C(=O)N1C(=O)C=C(OC)[C@@H]1CC(C)C)N(C)C [compound 3] |  |  |  |  |  |  |  | most potent inhibitors | 
COC1=CC(=O)N(C(=O)/C=C/[C@H](C)NC(=O)[C@H](CC(C)C)NC(=O)[C@H](CC2CCCCC2)NC(=O)C2CCN(C)CC2)[C@H]1Cc1c[nH]c2ccccc12 [compound 17] | 0.00347 s⁻¹ | 193000 M⁻¹ s⁻¹ | 0.0209 s⁻¹ | 24300 M⁻¹ s⁻¹ | 0.00856 s⁻¹ | 292000 M⁻¹ s⁻¹ |  | most potent inhibitors | EC50 (SARS-CoV-2 [4]; Severe acute respiratory syndrome coronavirus 2, Vero C1008, 72 h, read-out: EC50 SARS-CoV-2, VeroE6 cells, 72 h, mean ± SD of 3–4 independent biological replicates): > 5 µM; selectivity for CatL over CatB (kinact/KI^app) (human CatL [1]): 8 fold; inactivation of CatL in VeroE6 lysates [5]: complete inactivation; inactivation of CatL in A549 lysates [6]: complete inactivation
CC[C@H](C)[C@@H](C(=O)O[C@@H](CC(C)C)C(=O)N[C@@H](CC(C)C)C(=O)N[C@@H](C)/C=C/C(=O)N1C(=O)C=C(OC)[C@@H]1C)N(C)C [compound 1, gallinamide A] | 0.00475 s⁻¹ | 598000 M⁻¹ s⁻¹ | 0.000627 s⁻¹ | 5350 M⁻¹ s⁻¹ | 0.00569 s⁻¹ | 1.07e+06 M⁻¹ s⁻¹ | 625 nM | most potent inhibitors | selectivity for CatL over CatB (kinact/KI^app) (human CatL [1]): 112 fold; CatL activity after incubation with compound (human CatL [3]; 10 μM): completely inhibited; inhibition of Mpro (SARS-CoV-2 Mpro): no inhibition; inhibition of PLpro (SARS-CoV-2 PLpro): no inhibition; inhibition of furin activity (Recombinant human furin): did not inhibit; inhibition of TMPRSS2 activity [7]: did not inhibit; inhibition of Z-Phe-Arg-AMC cleaving activity in VeroE6 lysates [5]: completely inhibited; inhibition of Z-Phe-Arg-AMC cleaving activity in A549 cell extracts [6]: inhibited; concentration completely neutralizing SARS-CoV-2 entry (SARS-CoV-2 [8]): 32 nM; antiviral activity in HEK293-ACE2-TMPRSS2 cells (SARS-CoV-2 [9]): substantially reduced; inhibitory effect on infection by time of addition (SARS-CoV-2 [10]): maximum when 1 was added prior to or at the time of entry
COC1=CC(=O)N(C(=O)/C=C/[C@H](C)NC(=O)[C@H](CC(C)C)NC(=O)[C@H](CC(C)C)NC(=O)C2CCN(C)CC2)[C@H]1Cc1c[nH]c2ccccc12 [compound 20] | 0.00834 s⁻¹ | 290000 M⁻¹ s⁻¹ | 0.017 s⁻¹ | 19900 M⁻¹ s⁻¹ | 0.00319 s⁻¹ | 806000 M⁻¹ s⁻¹ |  | most potent inhibitors | inactivation of CatL in VeroE6 lysates [5]: complete inactivation; inactivation of CatL in A549 lysates [6]: complete inactivation
COC1=CC(=O)N(C(=O)/C=C/[C@H](C)NC(=O)[C@H](CCc2ccccc2)NC(=O)[C@H](CC2CCCCC2)NC(=O)[C@H](C(C)C)N(C)C)[C@H]1Cc1c[nH]c2ccccc12 [compound 19] | 0.00587 s⁻¹ | 189000 M⁻¹ s⁻¹ | 0.00335 s⁻¹ | 9650 M⁻¹ s⁻¹ | 0.00224 s⁻¹ | 136000 M⁻¹ s⁻¹ | 310 nM | most potent inhibitors | concentration completely neutralizing SARS-CoV-2 entry (SARS-CoV-2 [8]): 32 nM
CS(=O)(=O)O.CS(=O)(=O)O.N=C(N)Nc1ccc(C(=O)Oc2ccc3cc(C(=N)N)ccc3c2)cc1 [nafamostat mesylate, reference compound] |  |  |  |  |  |  |  |  | antiviral activity on VeroE6 cells (SARS-CoV-2 [4]): not effective; antiviral activity on VeroE6 cells (SARS-CoV-2 [4]; listed as Nafamostat mesylate): did not exhibit notable antiviral activity; concentration of neutralization of infection (SARS-CoV-2 [8]): 4 µM; antiviral activity in HEK293-ACE2-TMPRSS2 cells (SARS-CoV-2 [9]): potent antiviral activity
CCCNC(=O)[C@H]1O[C@@H]1C(=O)N[C@H](C(=O)N1CCC[C@H]1C(=O)O)[C@@H](C)CC [CA-074, reference compound] |  |  |  |  |  |  |  |  | inhibition of Z-Phe-Arg-AMC cleaving activity in VeroE6 lysates [5]: no inhibitory activity; inhibition of Z-Phe-Arg-AMC cleaving activity in A549 cell extracts [6]: most of the activity was also sensitive
